Experiment [1] is described as follows: Cytotoxicity against human COLO250 cells. The experiment is classed as functional, cell-based. The method, boiled down:
(§1)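 In vitro cytotoxicity against human tumor cells: COLO-250 colon carcinoma cells and KB-16 nasopharyngeal carcinoma cells. Activity expressed as IC50 in µg/mL.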

Experiment [2] in a line: Cytotoxicity against human KB16 cells. The experiment is classed as functional, cell-based. The procedure, abridged:
as §1

[3] abbreviates: Homo sapiens, KB16, read-out: IC50.

We go through nine molecules from ChEMBL document CHEMBL1150569, “Three new furan derivatives and a new fatty acid from a Taiwanese marine sponge Plakortis simplex” (J Nat Prod, 2001).

Values after ≈ are worked out from the molar mass of the structure shown.

For `COC(=O)CCC(=O)CC(=O)OC`, the half-inhibitory concentration (IC50) result in experiment [1] and in experiment [2] (kb16) was “Not Active” each time.
Consider `CCCCCCCCCCCCCCCC[C@@]1(OC)C=C[C@@H](CC(=O)OC)OO1` [CHONDRILLIN], for which the IC50 entry in experiment [1] was “Not Active”; in experiment [2] (setting [3]) it was 0.74 µg/mL (≈ 1.79 µM).
Regarding `COC(=O)/C=C\C=C/C(=O)O`, the IC50 entry in experiment [1] and in experiment [2] (kb16) was “Not Active” throughout.
For the molecule `CCCCC(CCC=O)CCCCCCCc1ccc(CC(=O)OC)o1` (stereo not drawn) [PLAKORSIN C], the IC50 entry in experiment [1] and in experiment [2] (kb16) was “Not Active” each time.
In the case of `CCCCCCCCCCCCCCCC[C@@]1(OC)C=C[C@H](CC(=O)OC)OO1`, the IC50 entry in experiment [1] and in experiment [2] (kb16) was “Not Active” throughout.
Take `COC(=O)C[C@@H]1C=CC(=O)O1`: the IC50 result in experiment [1] and in experiment [2] (kb16) was “Not Active” in each case.
For the molecule `CCCCCCCCCCCCCCCCc1ccc(CC(=O)OC)o1` [PLAKORSIN A], the IC50 result in experiment [1] and in experiment [2] (kb16) was “Not Active” in each case.
In the case of `CCCCCCCCCCCCCCCCc1ccc(CC(=O)O)o1` [PLAKORSIN B], the IC50 amounted to 0.28 µg/mL (≈ 0.799 µM) in experiment [1] (Homo sapiens, read-out: IC50) and 3.43 µg/mL (≈ 9.78 µM) in experiment [2] (setting [3]).
Turning to `CCCCCCCCCCCCCCCCC(=O)/C=C/C1OC1C(=O)O` (stereo not drawn) [PLAKORTIC ACID], the IC50 result in experiment [1] and in experiment [2] (kb16) was “Not Active” each time.
